An excerpt weighted towards active compounds, which were near 4.6% of everything screened.
GPR7 antagonist = GPR7 receptor antagonists, primary screen, cell-based, fluorescence, single concentration; GPR7-expressing cells, fluorescence antagonist assay; Neuropeptides B/W receptor type 1 (Homo sapiens), P48145; inhibition, % at 4.4 µM; 290,000 tested, 1.1% active; AID 1861, 2009; in the data active = inhibition above about 16%, passing the limit was not always enough;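 also: cells stimulated with the agonist NPW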
OX1R antag-1 = OX1R (HCRTR1) antagonists, primary screen, fluorescence, CHO/OX1R cells, Fluo-8 calcium, orexin A; AID 434989, 2010; Orexin/Hypocretin receptor type 1 (Homo sapiens), O43613; Fluo-8 calcium fluorescence; inhibition, % at 5 µM; 330,000 tested, 0.43% active;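 active = inhibition above its plate's threshold, mean inhibition of all tested compounds on the plate plus 3 SD, cut at about 37% in these data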
Target sequence (O43613 whole entry, looked up): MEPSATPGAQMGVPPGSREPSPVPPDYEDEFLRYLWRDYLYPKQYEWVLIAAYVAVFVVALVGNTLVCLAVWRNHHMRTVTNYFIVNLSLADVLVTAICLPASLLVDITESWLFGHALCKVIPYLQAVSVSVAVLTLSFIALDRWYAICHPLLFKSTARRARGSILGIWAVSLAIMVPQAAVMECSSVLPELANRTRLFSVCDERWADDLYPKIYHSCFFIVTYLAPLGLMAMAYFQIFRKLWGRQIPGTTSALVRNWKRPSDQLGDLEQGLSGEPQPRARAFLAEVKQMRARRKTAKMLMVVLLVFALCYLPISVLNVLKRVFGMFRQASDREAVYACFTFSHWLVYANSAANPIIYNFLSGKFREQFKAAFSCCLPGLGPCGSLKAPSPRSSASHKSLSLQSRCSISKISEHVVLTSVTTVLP
TAAR1 antag = human TAAR1 antagonists, primary screen, Fluo-8 calcium fluorescence, CHO RD-HGA16 cells. 360,000 tested, 1.5% active. Trace amine-associated receptor 1 (Homo sapiens), Q96RJ0. antagonist. inhibition, % at 3 µM;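 active = inhibition above a per-plate cutoff, the mean inhibition of test compounds on that plate plus 3 SD, cut at about 49% in these data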
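Test system: RD-HGA16 CHO cells with stable hTAAR1 and Gα16 / Probe or stimulus: EC80 β-phenethylamine stimulus / Times: seeding 17-24 h prior, 75-min 37 °C, 30-min RT dye loading / Detection: Fluo-8 calcium-sensitive fluorescence / Read-out basis: % inhibition scaled between DMSO and EC80 PEA controls / Repeats: singlicate, one well per test compound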
TAAR1 agonist = human TAAR1 agonists, primary screen, Fluo-8 calcium fluorescence, CHO RD-HGA16 cells. Trace amine-associated receptor 1 (Homo sapiens), Q96RJ0. vehicle wells 0%, saturating PEA agonist 100%. activation, % at 3 µM. 360,000 tested, 0.99% active. AID 624467, 2012;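 active = activation above the mean activation of all test compounds in the run plus 3 SD, cut at about 38% in these data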
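test system = CHO RD-HGA16 cells carrying human TAAR1 plus Gα16 | schedule = 17-24 h seeding, 75 min 37 °C dye, 30 min RT | compound dosing = 3 µM single concentration | control set = DMSO and PEA EC100 | replicates = n 1 | signal = Fluo-8 fluorescence, 5 s baseline then 140 s kinetic read | measure = percent activation vs PEA EC100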
CHO parental Ca = ATP-evoked calcium signal inhibitors, parental CHO, primary screen, counter-screen for OX1R antagonist project, cell-based, fluorescence, Fluo-8 calcium dye; parental CHO-K1, ATP-induced calcium, Fluo-8 fluorescence; inhibition, % at 5.6 µM; 330,000 tested, 0.63% active; AID 463079, 2010;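 active = inhibition above that plate's mean sample inhibition plus 3 SD, cut at about 26% in these data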
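Test system: parental CHO cells; detection: calcium-sensitive Fluo-8 fluorescence; evaluation: percent inhibition of calcium signal; also added: ATP as calcium-mobilizing challenge; repeats: one well per compound; control set: ATP-challenged DMSO wells low, unchallenged DMSO wells high; compound: single nominal dose of 5.6 µM per compound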
OX1R antag-2 = antagonists of human orexin 1 receptor (OX1R); Orexin/Hypocretin receptor type 1 (Homo sapiens), O43613; OX1R-expressing cells, FRET antagonist read-out; inhibition, % at 6.6 µM; 330,000 tested, 1.8% active; in the data active = inhibition mostly above about 38%, no sharp cut-off; inactive = mostly below about 40%
Hits are given with their value; 0 = inactive; - = not tested or not shown.

SMILES	GPR7 antagonist	OX1R antag-1	TAAR1 antag	TAAR1 agonist	CHO parental Ca	OX1R antag-2
CCOC(=O)c1sc(NC(=O)c2ccc(Br)o2)cc1C	0	0	0	0	0	45.3
Cc1ccc2sc(NC(=O)c3cccc(N4C(=O)CCC4=O)c3)nc2c1C	0	0	0	48	0	0
COc1ccccc1CCNC(=O)C(=O)NCC1OCCN1S(=O)(=O)c1cc(F)ccc1F (stereo not drawn)	0	0	0	38	0	0
CCC(=O)c1ccc(OCC(=O)Nc2cccc(S(=O)(=O)N(C)c3ccccc3)c2)cc1	-	77	76	0	44	27
CC(C)[C@H](NC(=O)c1ccco1)C(=O)OCc1cc(=O)n2c(n1)sc1ccccc12	0	0	0	0	0	0
COCC1CCN(C(=O)c2ccc(OC3CCN(Cc4ccccn4)CC3)cc2)C1 (stereo not drawn)	0	0	0	0	0	0
Cc1cccc2cc(C#N)c(SCC(=O)N3CC(=O)Nc4ccccc43)nc12	0	0	0	0	0	71
CCOC(=O)c1nn(-c2ccc(C)c(C)c2)c(=O)c(C#N)c1C	0	0	0	0	0	44
N#Cc1ccc(CSc2nnc(-c3ccncc3)n2CCc2ccccc2)cc1	0	0	0	0	0	0
CSc1ccc(-c2cccc3nncn23)cc1	-	-	0	0	-	-
COc1ccc(-c2cnc(C(N)=O)c(=O)[nH]2)cc1	-	-	0	0	-	-
O=C(Oc1ccc(C(=S)N2CCOCC2)cc1)c1ccc(Br)cc1	0	0	0	0	0	0
O=C(Nc1cc2c(cc1[N+](=O)[O-])OCCO2)c1cccnc1	-	0	0	0	0	50.2
OCC[C@@H]1C[C@H](O)[C@@H](O)[C@]2(OCc3cc(C(F)(F)F)ccc32)O1	-	-	0	0	-	-
COc1ccc(NC(=O)CSCC(=O)Nc2ccccc2N2CCCCC2)cc1	-	0	0	0	0	36.5
Cc1ccc(C(=O)NCC(=O)OCC(=O)c2cc(C)n(Cc3ccco3)c2C)cc1	0	0	0	0	0	0
COc1ccccc1C(=O)Nc1ccc2c(c1)nc1n2CCSC1	0	0	0	0	0	54
COc1cc(/C=C2\SC(=N)N(c3ccc4c(c3)OCO4)C2=O)cc(OC)c1O	0	0	0	0	0	51
CCn1c2ccccc2c2cc(NC(=O)c3ccc(Br)o3)ccc21	0	48	0	0	0	85
CCC1Oc2ccc(C)cc2N(CC(=O)NCCc2ccc(OC)c(OC)c2)C1=O (stereo not drawn)	0	0	0	0	0	61.8
O=C(Cn1nnc(-c2ccccc2)n1)Nc1ccc2c(c1)OCO2	0	0	0	42.3	0	0
Cc1ccc(N/C(SCc2ccccc2C)=C(/C#N)C(=O)NCc2ccco2)cc1C	0	0	64	0	0	0
Cn1c(-c2ccc([N+](=O)[O-])cc2)nc2ccccc21	0	0	0	0	0	51
CC1CCN(CC(=O)Nc2ccc(C(=O)N3CCCCC3)cc2)CC1	0	0	0	0	0	0
C=CC[C@@H](CC(=O)N[C@@H](CO)Cc1ccccc1)C(=O)NC[C@@H](OC(=O)[C@@H](CC=C)Cc1ccc(F)cc1)c1ccccc1	-	0	0	0	0	0
SMILES	GPR7 antagonist	OX1R antag-1	TAAR1 antag	TAAR1 agonist	CHO parental Ca	OX1R antag-2
Cc1cccc(C)c1NC(=O)COC(=O)/C=C/c1ccc(S(=O)(=O)N2CCOCC2)cc1	-	0	0	0	0	0
C[C@@H]1CN(c2ccc(N3CCNC[C@@H]3C)cc2C#N)C[C@H](C)O1	-	-	0	0	-	-
Cc1cccc(C(=O)NCCCNC(=O)c2ccco2)c1	0	0	0	0	0	0
CC1=C(C(=O)Nc2ccc(C(=O)NC(C)c3ccccc3)cc2)SCCO1 (stereo not drawn)	0	0	0	0	0	0
O=C(Nc1ccc(N2CCOCC2)cc1)c1cn2ccccc2n1	0	0	0	0	0	0
N#Cc1c(Cl)nsc1NC(=O)c1ccccc1	0	0	0	0	0	61
O=C(O)c1ccc(NC(=O)c2cn(-c3ccccc3)nc2-c2ccc(F)cc2)cc1	0	0	59	0	0	0
CCN(CC)C(=O)c1nn(-c2ccccc2)c2c1C1CCC2(C)C1(C)C (stereo not drawn)	0	0	0	0	0	0
CC(C)Cn1c(N)c(C(=O)CSc2ccc3c(c2)OCCO3)c(=O)n(C)c1=O	0	0	0	0	55	0
C#CCOCCOCCOCCNc1nc(N2CCN(C(=O)[C@H](CCCN=C(N)N)n3cc(C(N)[C@@H](C)CC)nn3)CC2)nc(N2CCN(C(=O)[C@H](CCC(=O)O)n3cc([C@@H](N)CCCCN)nn3)CC2)n1 (stereo partly drawn)	-	0	0	0	0	0
CC(C)OC(=O)/C(=C\c1ccc2c(c1)c1ccccc1n2C)NC(=O)c1ccccc1	0	0	49.5	0	0	0
O=C(c1cc(COc2cccc(C(F)(F)F)c2)on1)N1CCC(c2ccncc2)CC1	0	0	0	0	60.0	0
CCC1(c2ccccc2)NC(=O)N(CC(=O)NCCN2C(=O)S/C(=C\c3cccnc3)C2=O)C1=O (stereo not drawn)	-	0	0	0	0	57
COc1cc(N2C(=O)C=CC2=O)ccc1N1C(=O)C=CC1=O	-	-	0	0	-	-
COc1ccc2nc(N3CCC(C)CC3)c(C#N)cc2c1	0	0	0	0	0	57.8
Cc1cccc(N=Nc2ccc(O)c3ncccc23)c1	0	47.8	76.4	0	67.7	0
CCn1c2ccccc2c2cc(NC(=O)COc3ccc(OC)cc3)ccc21	0	0	0	0	0	0
CCOC(=O)c1sc(NC(=O)CCN2C(=O)C3CCCCC3C2=O)cc1C (stereo not drawn)	-	0	49.0	0	0	0
CCCCOC(=O)CCn1c(=S)oc2ccccc21	0	0	0	44	0	0
COc1cccc2sc(Nc3nnc(-c4ccc(F)cc4)o3)nc12	0	0	0	0	0	0
Cc1cccc(C(O)c2ncc(-c3ccc(C(F)(F)F)cc3)[nH]2)c1C (stereo not drawn)	-	-	0	0	-	-
NC(COCc1ccccc1)c1csc(Nc2ccc(C(=O)c3ccccc3)cc2)n1 (stereo not drawn)	-	-	0	49.9	-	-
COc1ccc(Cl)cc1S(=O)(=O)Nc1ccc2c(c1)n(C)c(=O)n2C	0	0	0	0	0	0
COn1c(=O)c(-c2ccccc2)[n+]([O-])c2ccccc21	0	0	0	0	0	42
CN(C)CCOC(C1CCCCC1)C1CCCCC1	34	0	0	0	0	0

High-throughput results from PubChem.
